Reference: ChEMBL document CHEMBL4038284, “Synthesis of novel quinoline-based 4,5-dihydro-1H-pyrazoles as potential anticancer, antifungal, antibacterial and antiprotozoal agents” (Eur J Med Chem, 2017)
Converted amounts (≈) assume the structure as drawn.

How the values were obtained:
Klebsiella pneumoniae [1] = experiment: Antibacterial activity against ESBL positive Klebsiella pneumoniae ATCC 700603 after 24 hrs by resazurin dye based microdilution assay; format: functional; conditions: Klebsiella pneumoniae, 700603, 24 h
Outline: (§1)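 MIC taken as the lowest concentration giving visible inhibition and/or by resazurin (1 mg/mL). Gentamicin was the control. Run in duplicate, repeated at least three times.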

Klebsiella pneumoniae [2] = experiment: Antibacterial activity against carbapenemase positive Klebsiella pneumoniae BAA 1705 after 24 hrs by resazurin dye based microdilution assay; format: functional; conditions: BAA 1705, 24 h; outline: as §1
Leishmania panamensis = experiment: Antileshmanial activity against EpiR/GFP fused Leishmania panamensis MHOM/CO/87/UA140 intracellular amastigotes infected in human […] cells after 72 hrs by flow cytometric method; format: functional, cell-based; conditions: MHOM/CO/87/UA140, 72 h
Outline: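 PMA-treated U-937 cells (3 × 10^5 cells/mL) infected with stationary-phase GFP L. panamensis promastigotes (15:1), 3 h at 34 °C, then washed. After 24 h, compounds added at 50, 12.5, 3.125 and 0.78 µg/mL for 72 h at 37 °C. EC50 by Probit; triplicate, two experiments.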

Candida albicans [3] = experiment: Antifungal activity against Candida albicans ATCC 10231 incubated for 48 hrs under dark condition by broth microdilution method; format: functional; conditions: ATCC 10231, 48 h
Outline: (§2)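 CLSI M27-A3 broth microdilution in RPMI-1640, DMSO ≤1%, compounds at 250-0.98 µg/mL final. Inoculum 1-5 × 10^3 CFU/mL. Incubated 48 h at 30 °C in a moist dark chamber, read at OD405. MIC80 and MIC50 taken from % inhibition dose-response curves (mean ± SEM, triplicate). Amphotericin B was the positive control.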

Cryptococcus neoformans [4] = experiment: Antifungal activity against Cryptococcus neoformans ATCC 32264 incubated for 48 hrs under dark condition by broth microdilution method; format: functional; conditions: ATCC 32264, 48 h; outline: as §2
Candida albicans [5] = experiment: Growth inhibition of Candida albicans ATCC 10231 at 250 ug/ml incubated for 48 hrs under dark condition by broth microdilution method relative to control; format: functional; conditions: ATCC 10231, 48 h, read-out: GI
Outline: (§3)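 CLSI M27-A3 broth microdilution in RPMI-1640, DMSO ≤1%. Inoculum 1-5 × 10^3 CFU/mL. Incubated 48 h at 30 °C, dark. % inhibition = 100 − (OD405 test − sterility control)/(OD405 growth control − sterility control), with growth and sterility control wells. Triplicate.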

Candida albicans [6] = experiment: Growth inhibition of Candida albicans ATCC 10231 at 125 ug/ml incubated for 48 hrs under dark condition by broth microdilution method relative to control; format: functional; conditions: ATCC 10231, 48 h, read-out: GI; outline: as §3
Candida albicans [7] = experiment: Growth inhibition of Candida albicans ATCC 10231 at 62.5 ug/ml incubated for 48 hrs under dark condition by broth microdilution method relative to control; format: functional; conditions: ATCC 10231, 48 h, read-out: GI; outline: as §3
Candida albicans [8] = experiment: Growth inhibition of Candida albicans ATCC 10231 at 31.25 ug/ml incubated for 48 hrs under dark condition by broth microdilution method relative to control; format: functional; conditions: ATCC 10231, 48 h, read-out: GI; outline: as §3
Candida albicans [9] = experiment: Growth inhibition of Candida albicans ATCC 10231 at 15.62 ug/ml incubated for 48 hrs under dark condition by broth microdilution method relative to control; format: functional; conditions: ATCC 10231, 48 h, read-out: GI; outline: as §3
Candida albicans [10] = experiment: Growth inhibition of Candida albicans ATCC 10231 at 7.8 ug/ml incubated for 48 hrs under dark condition by broth microdilution method relative to control; format: functional; conditions: ATCC 10231, 48 h, read-out: GI; outline: as §3
Candida albicans [11] = experiment: Growth inhibition of Candida albicans ATCC 10231 at 3.4 ug/ml incubated for 48 hrs under dark condition by broth microdilution method relative to control; format: functional; conditions: ATCC 10231, 48 h, read-out: GI
Cryptococcus neoformans [12] = experiment: Growth inhibition of Cryptococcus neoformans ATCC 32264 at 250 ug/ml incubated for 48 hrs under dark condition by broth microdilution method relative to control; format: functional; conditions: ATCC 32264, 48 h, read-out: GI; outline: as §3
Cryptococcus neoformans [13] = experiment: Growth inhibition of Cryptococcus neoformans ATCC 32264 at 125 ug/ml incubated for 48 hrs under dark condition by broth microdilution method relative to control; format: functional; conditions: ATCC 32264, 48 h, read-out: GI; outline: as §3
Cryptococcus neoformans [14] = experiment: Growth inhibition of Cryptococcus neoformans ATCC 32264 at 62.5 ug/ml incubated for 48 hrs under dark condition by broth microdilution method relative to control; format: functional; conditions: ATCC 32264, 48 h, read-out: GI; outline: as §3
Cryptococcus neoformans [15] = experiment: Growth inhibition of Cryptococcus neoformans ATCC 32264 at 31.25 ug/ml incubated for 48 hrs under dark condition by broth microdilution method relative to control; format: functional; conditions: ATCC 32264, 48 h, read-out: GI; outline: as §3
Cryptococcus neoformans [16] = experiment: Growth inhibition of Cryptococcus neoformans ATCC 32264 at 15.62 ug/ml incubated for 48 hrs under dark condition by broth microdilution method relative to control; format: functional; conditions: ATCC 32264, 48 h, read-out: GI; outline: as §3
Cryptococcus neoformans [17] = experiment: Growth inhibition of Cryptococcus neoformans ATCC 32264 at 7.8 ug/ml incubated for 48 hrs under dark condition by broth microdilution method relative to control; format: functional; conditions: ATCC 32264, 48 h, read-out: GI; outline: as §3
Cryptococcus neoformans [18] = experiment: Growth inhibition of Cryptococcus neoformans ATCC 32264 at 3.4 ug/ml incubated for 48 hrs under dark condition by broth microdilution method relative to control; format: functional; conditions: ATCC 32264, 48 h, read-out: GI
Staphylococcus aureus [19] = experiment: Antibacterial activity against methicillin-sensitive Staphylococcus aureus ATCC 25923 after 24 hrs by resazurin dye based microdilution assay; format: functional; conditions: ATCC 25923, 24 h; outline: as §1
Staphylococcus aureus [20] = experiment: Antibacterial activity against methicillin-resistant Staphylococcus aureus ATCC 43300 after 24 hrs by resazurin dye based microdilution assay; format: functional; conditions: ATCC 43300, 24 h
Outline: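 Broth microdilution in Mueller Hinton broth, inoculum 5 × 10^5 – 8 × 10^5. Compound stocks diluted in MHB with 5% DMSO and 0.1% Tween 80. Incubation 24 h at 35-37 °C. MIC is the lowest concentration with visible growth inhibition and/or by resazurin (1 mg/mL) read-out. Gentamicin as control. Run in duplicate, replicated at least three times.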

Staphylococcus aureus [21] = experiment: Antibacterial activity against vancomycin-intermediate Staphylococcus aureus after 24 hrs by resazurin dye based microdilution assay; format: functional; outline: as §1
Escherichia coli = experiment: Antibacterial activity against Escherichia coli ATCC 25922 after 24 hrs by resazurin dye based microdilution assay; format: functional; conditions: ATCC 25922, 24 h; outline: as §1
Pseudomonas aeruginosa = experiment: Antibacterial activity against Pseudomonas aeruginosa ATCC 27853 after 24 hrs by resazurin dye based microdilution assay; format: functional; conditions: ATCC 27853, 24 h; outline: as §1
Neisseria gonorrhoeae = experiment: Antibacterial activity against beta lactamase positive Neisseria gonorrhoeae ATCC 31426 by oxidase test; format: functional
Outline: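 Agar dilution MIC on GC agar with 1% isovitalex containing increasing compound concentrations. Plates inoculated with about 1×10^4 CFU (5 µL). MIC is the lowest concentration that inhibited growth, with growth confirmed by oxidase test. Run in duplicate, repeated at least three times.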

Plasmodium falciparum = experiment: Antiplasmodial activity against chloroquine-sensitive Plasmodium falciparum 3D7 assessed as reduction in parasitic LDH activity after 48 hrs by Malstat reagent based […] method; format: functional; conditions: 3D7, 48 h
Outline: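 Unsynchronized P. falciparum 3D7 at 0.5% parasitemia and 1% hematocrit in RPMI with 3% Albumax II. Exposed to 100, 25, 6.25 and 1.56 µg/mL for 48 h at 37 °C under 90% N2/5% CO2/5% O2. After three freeze-thaw cycles, LDH measured with Malstat and NBT/PES, 1 h in the dark, read at 650 nm. IC50 by Probit; triplicate, ≥2 experiments.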

U-937 = experiment: Cytotoxicity against human U937 cells after 72 hrs by MTT assay; format: cell-based; conditions: u-937, 72 h
Outline: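 Exponentially growing U-937 at 1 × 10^5 cells/mL in RPMI-1640 with 10% FBS were exposed to 200, 50, 12.5 and 3.125 µg/mL for 72 h at 37 °C, 5% CO2. MTT for 3 h, stopped with isopropanol/SDS, formazan read at 570 nm, blank-corrected. LC50 by Probit from % viability against untreated cells. Triplicate, at least two independent experiments.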

Trypanosoma cruzi = experiment: Antitrypanosomal activity against Trypanosoma cruzi Tulahuen intracellular amastigote harboring LacZ infected in human U937 cells after 72 hrs by CPRG/Nonidet reagent based spectrophotometric method; format: functional, cell-based; conditions: U-937, 72 h
Outline: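 U-937 cells at 2.5 × 10^5 cells/mL in RPMI-1640 with 10% serum and 0.1 µg/mL PMA were infected with β-galactosidase-transfected Tulahuen epimastigotes at 5 parasites per cell. Infected cells were exposed to 50, 12.5, 3.125 and 0.78 µg/mL for 72 h. CPRG (100 uM) and 0.1% Nonidet P-40 were added for 3 h, read at 570 nm. EC50 by Probit. Triplicate, at least two experiments; benznidazole as reference.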

Row | SMILES | MIC (Klebsiella pneumoniae [1]) | MIC (Klebsiella pneumoniae [2]) | EC50 (Leishmania panamensis) | MIC50 (Candida albicans [3]) | MIC80 (Candida albicans [3]) | MIC50 (Cryptococcus neoformans [4]) | MIC80 (Cryptococcus neoformans [4]) | inhibition of growth at 250 µg/mL (Candida albicans [5]) | inhibition of growth at 125 µg/mL (Candida albicans [6]) | inhibition of growth at 62.5 µg/mL (Candida albicans [7]) | inhibition of growth at 31.25 µg/mL (Candida albicans [8]) | inhibition of growth at 15.62 µg/mL (Candida albicans [9]) | inhibition of growth at 7.8 µg/mL (Candida albicans [10]) | inhibition of growth at 3.4 µg/mL (Candida albicans [11]) | inhibition of growth at 250 µg/mL (Cryptococcus neoformans [12]) | inhibition of growth at 125 µg/mL (Cryptococcus neoformans [13]) | inhibition of growth at 62.5 µg/mL (Cryptococcus neoformans [14]) | inhibition of growth at 31.25 µg/mL (Cryptococcus neoformans [15]) | inhibition of growth at 15.62 µg/mL (Cryptococcus neoformans [16]) | inhibition of growth at 7.8 µg/mL (Cryptococcus neoformans [17]) | other results
1 | O=C(/C=C/c1cccc(Nc2ccnc3cc(Cl)ccc23)c1)c1ccc(Br)cc1 | > 1000 µg/mL | > 1000 µg/mL | 0.88 µg/mL (≈ 1.9 µM) | 250 µg/mL (≈ 539 µM) | ≥ 250 µg/mL | 125 µg/mL (≈ 270 µM) | 250 µg/mL (≈ 539 µM) | 58% | 47.7% | 35.3% | 28.9% | 32% | 21.1% | 15.8% | 100% | 70.6% | 47.9% | 46.4% | 44.5% | 35.1% | inhibition of growth at 3.4 µg/mL (Cryptococcus neoformans [18]): 34.9%; MIC (Staphylococcus aureus [19]): > 1000 µg/mL; MIC (Staphylococcus aureus [20]): > 1000 µg/mL; MIC (Staphylococcus aureus [21]): > 1000 µg/mL; MIC (Escherichia coli): > 1000 µg/mL; MIC (Pseudomonas aeruginosa): > 1000 µg/mL; MIC (Neisseria gonorrhoeae): > 1000 µg/mL; EC50 (Plasmodium falciparum): 10.3 µg/mL (≈ 22.3 µM); LC50 (U-937): 0.7 µg/mL (≈ 1.51 µM); EC50 (Trypanosoma cruzi): 1.35 µg/mL (≈ 2.91 µM)
2 | COc1cc(C2=NN(c3ccccc3)C(c3cccc(Nc4ccnc5cc(Cl)ccc45)c3)C2)cc(OC)c1OC (stereo not given) | > 1000 µg/mL | > 1000 µg/mL | 13.4 µg/mL (≈ 23.7 µM) | 250 µg/mL (≈ 442 µM) | ≥ 250 µg/mL | 250 µg/mL (≈ 442 µM) | ≥ 250 µg/mL | 60.5% | 42.3% | 23.4% | 13.4% | 11.6% | 6.63% | 4.16% | 58.6% | 18.3% | 16.2% | 1.65% | 0.13% | 0% | inhibition of growth at 3.4 µg/mL (Cryptococcus neoformans [18]): 0%; MIC (Staphylococcus aureus [19]): > 1000 µg/mL; MIC (Staphylococcus aureus [20]): > 1000 µg/mL; MIC (Staphylococcus aureus [21]): > 1000 µg/mL; MIC (Escherichia coli): > 1000 µg/mL; MIC (Pseudomonas aeruginosa): > 1000 µg/mL; MIC (Neisseria gonorrhoeae): > 1000 µg/mL; EC50 (Plasmodium falciparum): 15.5 µg/mL (≈ 27.4 µM); LC50 (U-937): > 200 µg/mL; EC50 (Trypanosoma cruzi): 21.6 µg/mL (≈ 38.2 µM)
